# Columns and labels:
# [1] = target: T1, Vasopressin V1a receptor (Homo sapiens, UniProt P37288); experiment: Evaluated for intracellular calcium mobilization in HEK293 cells transfected to express human vasopressin V1a receptor; format: functional, cell-based
# Summary of the method: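 Functional V1a assay: intracellular calcium mobilization measured in HEK-293 cells transfected to express human V1a receptor; IC50 in nM.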
# [2] = target: T1, Vasopressin V1a receptor; experiment: Binding affinity measured by inhibition of 3[H] AVP binding to cloned human vasopressin V1a receptor
# Summary of the method: (§1)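 Radioligand binding: inhibition of [3H]AVP binding to cloned human V1a or V2 receptors; IC50 in nM.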
# [3] = target: T1, Vasopressin V1a receptor; experiment: Evaluated for intracellular calcium mobilization in HEK- 293 cells transfected to express human vasopressin V1a receptor (Compound 7o); format: functional, cell-based, HEK293
# Summary of the method: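 Antagonism measured as inhibition of intracellular calcium mobilization in HEK-293 cells transfected with human V1a receptor; IC50 reported.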
# [4] = target: T1, Vasopressin V1a receptor; experiment: Binding affinity measured by inhibition of 3[H] AVP binding to cloned human vasopressin V1a receptor (Compound 7o)
# Summary of the method: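 Displacement of [3H]AVP from cloned human V1a receptor; IC50 from inhibition of radioligand binding.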
# [5] = target: T2, Vasopressin V2 receptor (Homo sapiens, UniProt P30518); experiment: Binding affinity measured by inhibition of 3[H] AVP binding to cloned human vasopressin V2 receptor; summary of the method: as §1
# [6] = target: T2, Vasopressin V2 receptor; experiment: Evaluated for accumulation of cAMP in transfected HEK293 cells expressing human vasopressin V2 receptor; format: functional, cell-based
# Summary of the method: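 Functional V2 assay: cAMP accumulation measured in transfected HEK-293 cells expressing human V2 receptor; IC50 in nM.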
# [7] = Half-life was evaluated in rats at an intravenous dose of 3 mg/kg; format: ADME, organism-based; parameters: dose 3 mg/kg, route intravenous; conditions: rat, in vivo
# [8] = Bioavailability was evaluated in rats at an oral dose of 30 mg/kg; format: ADME, organism-based; conditions: rat, in vivo
# Summary of the method: (§2)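 Rats given a single oral dose of 30 mg/kg. Cmax, Tmax, terminal half-life and absolute oral bioavailability determined.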
# [9] = Partition coefficient (logP); format: physicochemical; conditions: octanol/water
# [10] = Maximum plasma concentration was evaluated in rats at an intravenous dose of 3 mg/kg; format: ADME, organism-based; parameters: dose 3 mg/kg, route intravenous; conditions: rat
# [11] = Apparent volume of distribution when 3 mg/Kg dose was administered intravenously; format: ADME, organism-based; conditions: rat, in vivo, iv, read-out: Volume distribution
# Summary of the method: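 Rats given a single intravenous dose of 3 mg/kg. Apparent volume of distribution reported in […].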
# [12] = Area under the curve was evaluated at an oral dose of 30 mg/kg; format: ADME, organism-based; parameters: dose 30 mg/kg, route oral; conditions: rat, in vivo
# [13] = Area under the curve was evaluated at an intravenous dose of 3 mg/kg; format: ADME, organism-based; parameters: dose 3 mg/kg, route intravenous; conditions: rat, in vivo
# [14] = Solubility measured at pH 7.4; format: physicochemical; conditions: buffer
# [15] = Solubility measured at pH 2; format: physicochemical; conditions: buffer
# [16] = Maximum plasma concentration was evaluated in rats at an oral dose of 30 mg/kg; format: ADME, organism-based; parameters: dose 30 mg/kg, route oral; conditions: rat; summary of the method: as §2
# [17] = Half-life was evaluated in rats at an oral dose of 30 mg/kg; format: ADME, organism-based; parameters: dose 30 mg/kg, route oral; conditions: rat, in vivo; summary of the method: as §2
# [18] = Half-life determined by human liver microsome stability assay at a concentration of 5 uM; format: ADME; conditions: liver microsomes
# [19] = target: T3, Vasopressin V1a receptor (Rattus norvegicus, UniProt P30560); experiment: Evaluated for binding affinity towards vasopressin V1a receptor in rat
# Summary of the method: (§3)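 Binding IC50 measured in cells transfected with rat V1a or rat V2 receptors.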
# [20] = Time to reach maximum plasma concentration was evaluated at an oral dose of 30 mg/kg; format: ADME, organism-based; parameters: dose 30 mg/kg, route oral; conditions: rat; summary of the method: as §2
# [21] = target: T3, Vasopressin V1a receptor; experiment: Evaluated for binding affinity towards vasopressin receptor V1a in rat; summary of the method: as §3
# [22] = target: Vasopressin V2 receptor (Rattus norvegicus, UniProt Q00788); experiment: Evaluated for binding affinity towards vasopressin V2 receptor in rat; summary of the method: as §3
# Sequence of Vasopressin V2 receptor (Rattus norvegicus, UniProt Q00788) (Q00788 whole entry): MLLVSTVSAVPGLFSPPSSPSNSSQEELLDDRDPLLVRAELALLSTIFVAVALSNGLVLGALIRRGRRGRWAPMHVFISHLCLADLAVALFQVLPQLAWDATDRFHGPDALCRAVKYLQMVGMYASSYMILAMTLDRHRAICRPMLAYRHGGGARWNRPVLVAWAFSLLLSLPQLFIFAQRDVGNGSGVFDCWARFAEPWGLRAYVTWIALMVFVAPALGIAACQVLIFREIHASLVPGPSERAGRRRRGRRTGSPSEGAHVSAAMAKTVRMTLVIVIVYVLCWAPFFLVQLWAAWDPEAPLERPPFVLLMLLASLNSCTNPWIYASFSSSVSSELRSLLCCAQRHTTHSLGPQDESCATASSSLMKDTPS
# T2 sequence (P30518 whole entry): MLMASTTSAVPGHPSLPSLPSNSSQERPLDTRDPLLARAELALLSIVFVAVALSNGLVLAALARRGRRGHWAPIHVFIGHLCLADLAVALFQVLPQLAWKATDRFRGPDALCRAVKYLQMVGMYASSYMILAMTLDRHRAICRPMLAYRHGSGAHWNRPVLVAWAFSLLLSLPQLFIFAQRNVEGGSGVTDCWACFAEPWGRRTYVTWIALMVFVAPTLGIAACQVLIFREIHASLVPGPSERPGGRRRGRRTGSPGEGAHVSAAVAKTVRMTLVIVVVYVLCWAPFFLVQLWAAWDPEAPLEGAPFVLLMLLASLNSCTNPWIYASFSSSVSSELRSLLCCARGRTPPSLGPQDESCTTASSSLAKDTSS
# T1 sequence (P37288 whole entry): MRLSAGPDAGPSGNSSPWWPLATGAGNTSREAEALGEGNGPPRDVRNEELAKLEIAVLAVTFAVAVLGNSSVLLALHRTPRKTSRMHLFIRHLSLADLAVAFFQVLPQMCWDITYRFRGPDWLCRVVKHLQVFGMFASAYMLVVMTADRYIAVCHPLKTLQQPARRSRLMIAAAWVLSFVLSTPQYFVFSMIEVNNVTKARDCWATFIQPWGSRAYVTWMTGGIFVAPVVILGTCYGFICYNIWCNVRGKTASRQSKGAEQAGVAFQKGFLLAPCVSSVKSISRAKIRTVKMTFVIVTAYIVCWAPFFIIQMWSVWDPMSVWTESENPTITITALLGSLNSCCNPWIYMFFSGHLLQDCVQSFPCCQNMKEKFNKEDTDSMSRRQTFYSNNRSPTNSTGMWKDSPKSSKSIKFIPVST
# T3 sequence (P30560 whole entry): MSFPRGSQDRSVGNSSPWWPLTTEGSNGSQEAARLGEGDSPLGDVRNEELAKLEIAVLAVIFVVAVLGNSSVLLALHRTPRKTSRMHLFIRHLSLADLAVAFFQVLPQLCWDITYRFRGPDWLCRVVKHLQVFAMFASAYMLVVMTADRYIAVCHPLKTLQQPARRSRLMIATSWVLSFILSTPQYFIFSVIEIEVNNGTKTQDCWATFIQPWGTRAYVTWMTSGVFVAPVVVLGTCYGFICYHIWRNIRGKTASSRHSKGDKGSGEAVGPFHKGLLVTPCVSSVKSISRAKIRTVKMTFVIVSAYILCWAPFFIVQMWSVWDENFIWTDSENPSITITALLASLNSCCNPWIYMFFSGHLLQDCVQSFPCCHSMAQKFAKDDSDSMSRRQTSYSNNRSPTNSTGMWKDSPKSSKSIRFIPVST
SMILES,IC50 [1],IC50 [2],IC50 [5],IC50 [6],further results
Cc1ccc(F)cc1C(=O)Nc1ccc(C(=O)N2CCC3(C=C(C(=O)NCCN4CCCCC4)CC3)Cc3ccccc32)cc1 (stereo not drawn),48 nM,10 nM,39 nM,48 nM,IC50 [3]: 71 nM; IC50 [4]: 16 nM
Cc1ccc(F)cc1C(=O)Nc1ccc(C(=O)N2CCC3(C=C(C(=O)NCCN4CCCC4)CC3)Cc3ccccc32)cc1 (stereo not drawn),29 nM,19 nM,39 nM,48 nM,
O=C(NCCN1CCCC1)C1=CC2(CC1)CCN(C(=O)c1ccc(NC(=O)c3ccccc3F)cc1)c1ccccc1C2 (stereo not drawn),155 nM,8 nM,> 1000 nM,> 1000 nM,
O=C(NCCN1CCOCC1)C1=CC2(CC1)CCN(C(=O)c1ccc(NC(=O)c3ccccc3F)cc1)c1ccccc1C2 (stereo not drawn),,4 nM,> 1000 nM,,
Cc1ccc(F)cc1C(=O)Nc1ccc(C(=O)N2CCC3(C=C(C(=O)NCCCN(C)C)CC3)Cc3ccccc32)cc1 (stereo not drawn),4 nM,,,31 nM,
COC(=O)CNC(=O)C1=CC2(CC1)CCN(C(=O)c1ccc(NC(=O)c3cc(F)ccc3C)cc1)c1ccccc1C2 (stereo not drawn),135 nM,7 nM,10 nM,440 nM,
Cc1ccc(F)cc1C(=O)Nc1ccc(C(=O)N2CCC3(C=C(C(=O)NCCN(C)C)CC3)Cc3ccccc32)cc1 (stereo not drawn),65 nM,,20 nM,105 nM,
O=C(NCCN1CCCCC1)C1=CC2(CC1)CCN(C(=O)c1ccc(NC(=O)c3ccccc3F)cc1)c1ccccc1C2 (stereo not drawn),,,> 1000 nM,> 1000 nM,

# Now from value to compound, other results behind:
IC50 [1],IC50 [2],IC50 [5],IC50 [6],SMILES,further results
,,> 1000 nM,> 1000 nM,CN(C)CCNC(=O)C1=CC2(CC1)CCN(C(=O)c1ccc(NC(=O)c3ccccc3F)cc1)c1ccccc1C2 (stereo not drawn),
,,> 1000 nM,> 1000 nM,O=C(NCCO)C1=CC2(CC1)CCN(C(=O)c1ccc(NC(=O)c3ccccc3F)cc1)c1ccccc1C2 (stereo not drawn),
45 nM,2 nM,8 nM,36 nM,CN(C)CCNC(=O)C1=C[C@]2(CC1)CCN(C(=O)c1ccc(NC(=O)c3ccccc3-c3ccccc3)cc1)c1ccccc1C2,half-life [7]: 1.68 h; bioavailability [8]: 22%; logP [9]: 3.63; Cmax [10]: 2660 nM; Vd [11]: 6.84 L/kg; AUC [12]: 4.57 µM·h; AUC [13]: 2.06 µM·h; solubility [14]: 40 µg/mL; solubility [15]: 160 µg/mL; Cmax [16]: 790 nM; half-life [17]: 6.47 h; half-life at 5 µM [18]: 1.08 h; IC50 [19]: 33 nM; Tmax [20]: 4 h
,,,100 nM,CN(C)CCNC(=O)C1=CC2(CC1)CCN(C(=O)c1ccc(NC(=O)c3ccccc3-c3ccccc3)cc1)c1ccccc1C2 (stereo not drawn),
29 nM,5 nM,16 nM,20 nM,CN(C)CCCNC(=O)C1=CC2(CC1)CCN(C(=O)c1ccc(NC(=O)c3ccccc3-c3ccccc3)cc1)c1ccccc1C2 (stereo not drawn),
78 nM,24 nM,18 nM,350 nM,O=C(O)CNC(=O)C1=CC2(CC1)CCN(C(=O)c1ccc(NC(=O)c3ccccc3-c3ccccc3)cc1)c1ccccc1C2 (stereo not drawn),
,,,170 nM,O=C(NCCO)C1=CC2(CC1)CCN(C(=O)c1ccc(NC(=O)c3ccccc3-c3ccccc3)cc1)c1ccccc1C2 (stereo not drawn),
78 nM,4 nM,341 nM,646 nM,"CN(C)CCNC(=O)C1=C[C@@]2(CC1)CCN(C(=O)c1ccc(NC(=O)c3ccccc3F)cc1)c1ccccc1C2 (single isomer, unassigned)",half-life [7]: 4.35 h; bioavailability [8]: 42%; logP [9]: 2.45; Cmax [10]: 1800 nM; Vd [11]: 6.67 L/kg; AUC [12]: 7.04 µM·h; AUC [13]: 1.68 µM·h; IC50 [21]: 433 nM; solubility [14]: 70 µg/mL; solubility [15]: 320 µg/mL; Cmax [16]: 1100 nM; half-life [17]: 4.15 h; half-life at 5 µM [18]: 0.717 h; Tmax [20]: 4.67 h; IC50 [22]: 444 nM

# Source: ChEMBL document CHEMBL1146639, “Synthesis and evaluation of nonpeptide substituted spirobenzazepines as potent vasopressin antagonists” (Bioorg Med Chem Lett, 2004)
